According to ChEMBL document CHEMBL1124558, “Differential effects of a series of hydroxamic acid derivatives on 5-lipoxygenase and cyclooxygenase from neutrophils and 12-lipoxygenase from platelets and their in vivo effects on inflammation and anaphylaxis” (J Med Chem, 1989):

Assays:
[1] = molecular target: T1, Polyunsaturated fatty acid 5-lipoxygenase (Rattus norvegicus, UniProt P12527); assay: In vitro inhibition of rat polymorphonuclear leukocyte 5-lipoxygenase
T1 sequence (P12527 whole entry): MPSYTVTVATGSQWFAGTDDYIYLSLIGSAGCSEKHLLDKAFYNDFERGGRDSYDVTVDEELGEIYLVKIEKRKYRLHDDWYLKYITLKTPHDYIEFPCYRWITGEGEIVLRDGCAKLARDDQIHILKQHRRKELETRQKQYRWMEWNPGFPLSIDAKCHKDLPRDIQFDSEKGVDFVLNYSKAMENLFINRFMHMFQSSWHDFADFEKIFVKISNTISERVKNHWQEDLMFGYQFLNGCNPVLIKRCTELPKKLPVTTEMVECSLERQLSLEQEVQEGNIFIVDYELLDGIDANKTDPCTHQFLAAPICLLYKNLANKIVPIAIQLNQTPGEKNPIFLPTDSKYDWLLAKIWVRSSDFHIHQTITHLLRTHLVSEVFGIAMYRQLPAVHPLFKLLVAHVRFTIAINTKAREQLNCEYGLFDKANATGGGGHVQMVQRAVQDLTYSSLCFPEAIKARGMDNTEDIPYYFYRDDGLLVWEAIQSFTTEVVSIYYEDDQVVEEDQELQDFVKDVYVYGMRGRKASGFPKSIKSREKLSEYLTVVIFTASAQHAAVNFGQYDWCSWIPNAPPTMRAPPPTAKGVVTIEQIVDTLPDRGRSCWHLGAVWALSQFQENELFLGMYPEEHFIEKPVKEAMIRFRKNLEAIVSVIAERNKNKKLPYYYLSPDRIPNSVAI
Summary of the method: (§1)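 Intact glycogen-elicited peritoneal PMNs pooled from 4–5 Sprague-Dawley rats (250 g), preincubated 5 min at 30 °C with compound in DMSO (≤0.1% final) plus 1 μM indomethacin. Challenge with [14C]arachidonic acid (4 μM) and A23187 (0.8 μM) for 3 min. Extraction, TLC, 5-HETE by scintillation counting.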

[2] = molecular target: T2, Polyunsaturated fatty acid 5-lipoxygenase (Homo sapiens, UniProt P09917); assay: In vitro inhibition of polymorphonuclear leukocyte derived human 5-lipoxygenase
T2 sequence (P09917 whole entry): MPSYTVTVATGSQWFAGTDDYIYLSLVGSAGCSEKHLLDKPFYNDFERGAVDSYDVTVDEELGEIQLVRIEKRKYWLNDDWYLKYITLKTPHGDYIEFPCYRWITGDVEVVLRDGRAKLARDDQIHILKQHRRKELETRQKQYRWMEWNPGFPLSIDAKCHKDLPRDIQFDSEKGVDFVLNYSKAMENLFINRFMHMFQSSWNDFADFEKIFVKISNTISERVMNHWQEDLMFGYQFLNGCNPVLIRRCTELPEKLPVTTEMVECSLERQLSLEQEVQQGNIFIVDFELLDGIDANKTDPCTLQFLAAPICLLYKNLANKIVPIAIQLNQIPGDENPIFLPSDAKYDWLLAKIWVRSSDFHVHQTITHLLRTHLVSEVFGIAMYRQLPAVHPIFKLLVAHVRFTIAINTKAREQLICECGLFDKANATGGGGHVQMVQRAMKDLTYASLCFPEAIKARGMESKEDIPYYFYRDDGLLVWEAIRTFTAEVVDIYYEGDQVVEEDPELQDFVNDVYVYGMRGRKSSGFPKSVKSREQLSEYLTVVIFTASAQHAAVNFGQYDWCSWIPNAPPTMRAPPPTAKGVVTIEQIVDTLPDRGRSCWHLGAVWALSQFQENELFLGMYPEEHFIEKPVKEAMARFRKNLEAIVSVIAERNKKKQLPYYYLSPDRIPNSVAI
Summary of the method: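 PMNs from venous blood of healthy volunteers, isolated by dextran sedimentation and Percoll gradient (>90% pure) and held in Ca/Mg PBS with 1 mg/mL glucose and 1 μM indomethacin. Challenged with calcium ionophore and [14C]arachidonic acid for 3 min. 5-HETE measured by TLC and scintillation counting; IC50 read graphically.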

[3] = molecular target: T3, Cyclooxygenase (Rattus norvegicus) (UniProt P35355+Q63921); assay: Inhibition of Prostaglandin G/H synthase in rat polymorphonuclear leukocytes; format: cell-based; design: concentration or dose not given beside the values; conditions: concentration not given here
Summary of the method: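 Homogenate of glycogen-elicited rat peritoneal PMNs in 0.1 M Tris-HCl pH 8.2 with 10 μM NDGA, preincubated 5 min at 37 °C with compound (≤0.1% DMSO). [14C]arachidonic acid (8 μM) added with 4 mM glutathione and epinephrine; 10 min reaction. TxB2 and PGF2α separated by TLC and counted.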

Mus musculus = assay: In vivo inhibition of mouse ear inflammation; format: functional; design: concentration or dose not given beside the values
Summary of the method: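 Compound or ethanol vehicle applied topically to one ear of male DBA/2J mice 60 min before arachidonic acid (2 mg/ear). […] Groups of 5 mice.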

Cavia porcellus = assay: In vivo inhibitory activity against guinea pig systemic anaphylaxis when administered a compound dose (200 mg/kg) perorally; format: functional; conditions: po
Summary of the method: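 Male Hartley guinea pigs sensitised ip with ovalbumin (2.7 mg/kg) plus LPS adjuvant, then challenged 2 weeks later with 1% ovalbumin aerosol for 30 s. Pretreated with pyrilamine, indomethacin and propranolol 20 min before challenge. Compound given in PEG 400 1 h before challenge.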

[4] = molecular target: T3, Cyclooxygenase (Rattus norvegicus); assay: In vitro inhibitory activity against rat polymorphonuclear leukocyte Prostaglandin G/H synthase at 100 uM; format: protein assay
Summary of the method: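 Glycogen-elicited peritoneal PMNs from Sprague-Dawley rats were homogenized at 0 °C in 0.1 M Tris-HCl pH 8.2 with 10 μM NDGA. Compound (DMSO ≤0.1%) was preincubated 5 min at 37 °C, then 8 μM [14C]arachidonic acid with 4 mM glutathione and epinephrine was added for 10 min. TxB2 and PGF2α were measured by TLC and scintillation counting.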

[5] = molecular target: T4, Polyunsaturated fatty acid 5-lipoxygenase (Rattus norvegicus) (UniProt P12527); assay: In vitro inhibitory activity against polymorphonuclear leukocyte 5-lipoxygenase in rat cell at 1 uM; summary of the method: as §1
T4 sequence (whole entry): T1 sequence (P12527 whole entry)

[6] = molecular target: T5, Arachidonate 12-lipoxygenase (Rattus norvegicus) (UniProt Q02759); assay: In vitro inhibitory activity against rat platelet 12-lipoxygenase at 100 uM
T5 sequence (whole entry): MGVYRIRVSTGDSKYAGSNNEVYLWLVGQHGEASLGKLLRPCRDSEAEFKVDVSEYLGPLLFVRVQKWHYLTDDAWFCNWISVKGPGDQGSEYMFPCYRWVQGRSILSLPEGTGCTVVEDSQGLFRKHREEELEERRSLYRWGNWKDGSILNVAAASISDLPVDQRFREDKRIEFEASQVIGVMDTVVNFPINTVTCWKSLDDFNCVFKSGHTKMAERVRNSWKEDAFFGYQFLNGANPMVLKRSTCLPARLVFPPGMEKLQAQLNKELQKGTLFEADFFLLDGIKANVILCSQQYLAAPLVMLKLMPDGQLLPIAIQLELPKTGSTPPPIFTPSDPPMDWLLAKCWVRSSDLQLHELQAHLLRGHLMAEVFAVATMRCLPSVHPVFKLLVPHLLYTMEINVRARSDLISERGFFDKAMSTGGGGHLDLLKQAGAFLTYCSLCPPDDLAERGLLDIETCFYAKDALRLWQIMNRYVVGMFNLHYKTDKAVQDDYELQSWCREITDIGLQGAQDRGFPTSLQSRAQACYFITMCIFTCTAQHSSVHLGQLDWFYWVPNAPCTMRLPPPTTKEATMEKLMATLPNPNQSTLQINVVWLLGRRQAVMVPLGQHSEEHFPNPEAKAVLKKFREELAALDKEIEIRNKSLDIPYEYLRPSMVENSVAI
Summary of the method: (§2)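 Cell-free cytosolic 12-lipoxygenase from Sprague-Dawley rat platelets (0.4 mg/mL), preincubated 5 min at 30 °C with compound in DMSO (≤0.1% final), 25 mM Tris pH 7.4, 1 μM indomethacin, 100 μM glutathione; reaction started with 6 μM [14C]arachidonic acid and quenched with citric acid/NDGA after 3 min. 12-HETE isolated by TLC and counted by scintillation; % inhibition, duplicate.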

[7] = molecular target: T4, Polyunsaturated fatty acid 5-lipoxygenase (Rattus norvegicus); assay: In vitro inhibitory activity against polymorphonuclear leukocyte 5-lipoxygenase in rat cell at 10 uM; summary of the method: as §1
[8] = molecular target: T5, Arachidonate 12-lipoxygenase (Rattus norvegicus); assay: In vitro inhibitory activity against rat platelet 12-lipoxygenase at 10 uM; summary of the method: as §2
[9] = molecular target: T6, Polyunsaturated fatty acid 5-lipoxygenase (Homo sapiens) (UniProt P09917); assay: In vitro inhibitory activity against polymorphonuclear leukocyte 5-lipoxygenase in human cell at 10 uM
T6 sequence (whole entry): T2 sequence (P09917 whole entry)
Summary of the method: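 Human PMNs from venous blood of a healthy volunteer (EDTA) were purified by dextran sedimentation, a Percoll gradient and NH4Cl red-cell lysis (>90% pure). They were held in Ca/Mg PBS with 1 mg/mL glucose and 1 μM indomethacin, then challenged with A23187 (0.8 μM) and [14C]arachidonic acid (4 μM) for 3 min. 5-HETE was measured by TLC and scintillation counting.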

Row | SMILES | IC50 [1] [nM] | IC50 [2] [nM] | inhibition [3] [%] | inhibition [4] [%] | inhibition [5] [%] | inhibition [6] [%] | inhibition [7] [%] | inhibition [8] [%] | inhibition [9] [%] | Inhibition (Mus musculus) [%] | inhibition in vivo at 200 mg/kg (Cavia porcellus) [%]
1 | CC(C(=O)N(O)CCc1ccccc1)c1cccc(OCc2ccccc2)c1 (stereo unspecified) | 300 | 100 | < 10 |  |  |  |  |  |  |  | 
2 | COc1ccc(CCCC(=O)N(C)O)cc1 | 300 | 1300 | < 10 |  |  |  |  |  |  | 67 | 60
3 | CN(O)C(=O)Cc1cccc(OCc2ccc3ccccc3n2)c1 | 80 | 1000 |  | 30 |  |  |  |  |  | 68 | 
4 | CN(O)C(=O)CCCCc1ccccc1 | 110 | 250 | < 10 |  |  |  |  |  |  | 77 | 9
5 | CCOC(=O)CCCN(O)C(=O)CCCc1ccccc1 | 300 | 500 | 44 |  |  |  |  |  |  | 54 | 
6 | COc1ccc(CC(=O)N(O)CCc2ccccc2)cc1 | 1000 | 2500 | 48 |  |  |  |  |  |  | 51 | 
7 | O=C(Cc1ccc(OCc2ccccc2)cc1)NO |  |  | 16 |  | 3 |  |  |  |  |  | 
8 | CCC(Cc1ccccc1)N(O)C(=O)Cc1ccc(OCc2ccccc2)cc1 (stereo unspecified) | 2500 | 3000 | 44 |  |  | < 10 |  |  |  | 38 | 
9 | O=C(O)CCCN(O)C(=O)CCCc1ccccc1 |  |  | < 10 |  |  | 15 | 1 |  |  | 34 | 
10 | CC(C)Cc1ccc(C(C)C(=O)N(O)Cc2ccccc2)cc1 (stereo unspecified) | 1000 | 2000 |  | 20 |  |  |  |  |  |  | 
11 | CC(C)Cc1ccc(C(C)C(=O)N(Cc2ccccc2)OCc2ccccc2)cc1 (stereo unspecified) |  |  | 39 |  |  |  | < 10 | < 10 | < 10 |  | 

Second part, led by results:

Row | IC50 [1] [nM] | IC50 [2] [nM] | inhibition [3] [%] | inhibition [4] [%] | inhibition [5] [%] | inhibition [6] [%] | inhibition [7] [%] | inhibition [8] [%] | inhibition [9] [%] | SMILES | Inhibition (Mus musculus) [%] | inhibition in vivo at 200 mg/kg (Cavia porcellus) [%]
12 | 50 | 150 | 50 |  |  |  |  |  |  | O=C(CCCCc1ccccc1)N(O)Cc1ccccc1 | 52 | 
13 | 120 | 250 |  |  |  |  |  |  |  | COc1ccc(CCCC(=O)N(O)CCc2ccccc2)cc1 | 64 | 0
14 | 100 | 100 |  | 15 |  |  |  |  |  | O=C(CCc1ccccc1)N(O)CCCc1ccccc1 | 67 | 0
15 | 250 | 300 |  | 18 |  |  |  |  |  | O=C(CCOc1ccccc1)N(O)CCc1ccccc1 |  | 
16 | 500 | 600 | < 10 |  |  |  |  |  |  | O=C(Cc1ccc(OCc2ccccc2)cc1)N(O)CCCc1ccccc1 | 12 | 
17 | 150 | 130 | 18 |  |  |  |  |  |  | O=C(CCCc1ccccc1)N(O)Cc1ccccc1 | 51 | 0
18 | 1000 | 1200 |  | 65 |  |  |  |  |  | O=C(COc1ccccc1)N(O)CCc1ccccc1 |  | 
